What was measured:
[1] = Inhibition of IspE in Plasmodium falciparum incubated for 30 mins by microplate reader assay
Summary of the method: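 P. falciparum IspE with C-terminal His6, expressed in E. coli XL1 and purified by Ni2+ chelating chromatography and then G-25 gel filtration. Coupled PK/LDH assay with 1.0 mM CDP-ME in 100 mM Tris-HCl pH 7.6 plus MgCl2, KCl, DTT, NADH, PEP, ATP, PK and LDH. Compound added from DMSO. Read photometrically at room temperature for 30 min.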

[2] = biological target: T1, 4-diphosphocytidyl-2-C-methyl-D-erythritol kinase (Escherichia coli (strain K12), UniProt P62615); assay: Inhibition of IspE expressed in Escherichia coli incubated for 30 mins by microplate reader assay
T1 sequence (P62615 whole entry): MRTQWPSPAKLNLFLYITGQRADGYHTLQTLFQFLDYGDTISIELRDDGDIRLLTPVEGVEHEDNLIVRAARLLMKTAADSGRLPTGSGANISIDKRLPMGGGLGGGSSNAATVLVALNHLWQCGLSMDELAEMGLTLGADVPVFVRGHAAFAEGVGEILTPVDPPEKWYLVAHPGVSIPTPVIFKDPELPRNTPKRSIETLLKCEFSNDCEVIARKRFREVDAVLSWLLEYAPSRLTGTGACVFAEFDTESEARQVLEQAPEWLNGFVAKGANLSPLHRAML

Escherichia coli [3] = assay: Antimicrobial activity against Escherichia coli K-12 mutant assessed as growth inhibition at 100 uM in presence of polymyxin B nonapeptide relative to control; type: functional
[4] = Inhibition of PK/LDH (unknown origin)
Summary of the method: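 Counter-screen of the auxiliary enzymes: 1 mM ADP, 2 mM PEP, 1 mM NADH, PK and LDH (0.05 U/mL each), 10 mM MgCl2, 200 mM KCl, 10 mM DTT in 100 mM Tris-HCl pH 7.6. Compound added from DMSO. NADH decrease monitored photometrically at room temperature for 30 min.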

Escherichia coli [5] = assay: Antimicrobial activity against Escherichia coli harboring delta tolC mutant assessed as growth inhibition at 50 uM relative to control; type: functional
Summary of the method: (§1)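 E. coli K12 wild-type and its ΔtolC and ΔacrB efflux mutants were used. Percentage growth inhibition was taken at 100 μM, or at 25 or 50 μM where compound solubility limited the top concentration, when no MIC could be determined.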

Plasmodium falciparum = assay: Antiplasmodial activity against Plasmodium falciparum NF54 infected in human erythrocyte assessed as reduction in [3H]hypoxanthine incorporation incubated for 24 hrs by beta liquid scintillation counter analysis; type: functional
Summary of the method: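 Compounds (DMSO stocks) were titrated in duplicate over a 64-fold range at 1.25% haematocrit and 0.3% parasitaemia for 48 h. [3H]hypoxanthine (0.25 μCi/well) was then added for 24 h and incorporation counted by scintillation. Results are % of untreated control, with IC50 by linear interpolation.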

Escherichia coli [6] = assay: Antimicrobial activity against Escherichia coli harboring delta tolC mutant assessed as growth inhibition at 25 uM relative to control; type: functional; summary of the method: as §1
Escherichia coli [7] = assay: Antimicrobial activity against Escherichia coli harboring deltaACRB mutant assessed as growth inhibition at 25 uM relative to control; type: functional; summary of the method: as §1
Escherichia coli [8] = assay: Antimicrobial activity against Escherichia coli D22 assessed as growth inhibition at 25 uM relative to control; type: functional
Summary of the method: (§2)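 Broth growth assay with E. coli BL21(DE3)omp8 (porin-[…]), E. coli D22 or S. aureus Newman. Percent growth inhibition was measured at 100 μM, or at a lower concentration where compound solubility limited it, whenever no MIC could be determined.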

Escherichia coli [9] = assay: Antimicrobial activity against Escherichia coli BL21 (DE3) assessed as growth inhibition at 25 uM relative to control; type: functional; summary of the method: as §2
Staphylococcus aureus [10] = assay: Antimicrobial activity against Staphylococcus aureus subsp. aureus str. Newman assessed as growth inhibition at 25 uM relative to control; type: functional; summary of the method: as §2
HepG2 [11] = assay: Cytotoxicity against human HepG2 cells at 25 uM after 72 hrs by MTT assay; type: functional
Escherichia coli [12] = assay: Antimicrobial activity against Escherichia coli harboring delta tolC mutant assessed as growth inhibition at 100 uM relative to control; type: functional; summary of the method: as §1
Escherichia coli [13] = assay: Antimicrobial activity against Escherichia coli K-12 mutant assessed as growth inhibition at 100 uM relative to control; type: functional; summary of the method: as §1
Escherichia coli [14] = assay: Antimicrobial activity against Escherichia coli harboring deltaACRB mutant assessed as growth inhibition at 100 uM relative to control; type: functional; summary of the method: as §1
Escherichia coli [15] = assay: Antimicrobial activity against Escherichia coli D22 assessed as growth inhibition at 100 uM relative to control; type: functional; summary of the method: as §2
Escherichia coli [16] = assay: Antimicrobial activity against Escherichia coli BL21 (DE3) assessed as growth inhibition at 100 uM relative to control; type: functional; summary of the method: as §2
Staphylococcus aureus [17] = assay: Antimicrobial activity against Staphylococcus aureus subsp. aureus str. Newman assessed as growth inhibition at 100 uM relative to control; type: functional; summary of the method: as §2
HepG2 [18] = assay: Cytotoxicity against human HepG2 cells at 100 uM after 72 hrs by MTT assay; type: functional
Escherichia coli [19] = assay: Antimicrobial activity against Escherichia coli harboring deltaACRB mutant assessed as growth inhibition at 50 uM relative to control; type: functional; summary of the method: as §1
Escherichia coli [20] = assay: Antimicrobial activity against Escherichia coli D22 assessed as growth inhibition at 50 uM relative to control; type: functional; summary of the method: as §2
Escherichia coli [21] = assay: Antimicrobial activity against Escherichia coli BL21 (DE3) assessed as growth inhibition at 50 uM relative to control; type: functional; summary of the method: as §2
Staphylococcus aureus [22] = assay: Antimicrobial activity against Staphylococcus aureus subsp. aureus str. Newman assessed as growth inhibition at 50 uM relative to control; type: functional; summary of the method: as §2
HepG2 [23] = assay: Cytotoxicity against human HepG2 cells at 50 uM after 72 hrs by MTT assay; type: functional
[24] = Octanol/water partition co-efficient, log P of compound; type: physicochemical
Summary of the method: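 Log P(o/w) calculated in silico, not measured.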

With `Nc1nc(=O)n(C2CCCS2)cc1C#CCNS(=O)(=O)C1CC1` (stereo unspecified) the IC50 [1] was greater than 500 µM, the IC50 [2] was 1 µM and the inhibition at 100 µM (Escherichia coli [3]) was 6%. For the same compound, the IC50 [4] was greater than 500 µM.

`Cc1cc(-c2csc(NC(=O)[C@@H](NC(=O)OC(C)(C)C)N[C@@H](Cc3ccc(O)cc3)C(=O)O)n2)c(C)n1C` showed an inhibition at 50 µM (Escherichia coli [5]) of 13%.

Compound `Cc1cc(-c2csc(NC(=O)[C@@H](NC(=O)OC(C)(C)C)N[C@H](C(=O)O)C(C)C)n2)c(C)n1C` has an inhibition at 50 µM (Escherichia coli [5]) of 14%.

With `CCCn1c(C)cc(-c2csc(NC(=O)c3ccco3)n2)c1C` the IC50 (Plasmodium falciparum) was 5 µM, the IC50 [1] was 57 µM and the IC50 [2] was 91 µM. The inhibition at 25 µM (Escherichia coli [6]) was 30%, the inhibition at 25 µM (Escherichia coli [7]) was 5% and the inhibition at 25 µM (Escherichia coli [8]) was 9%. It also gave an inhibition at 25 µM (Escherichia coli [9]) of 3%, an inhibition at 25 µM (Staphylococcus aureus [10]) of 6% and an inhibition at 25 µM (HepG2 [11]) of 19%. It also gave an IC50 [4] of 65 µM.

Compound `N[C@@H](NCC(=O)O)C(=O)Nc1csc(-c2ccccc2)n1` has an inhibition at 100 µM (Escherichia coli [12]) of 10%, an inhibition at 100 µM (Escherichia coli [13]) of 22% and an inhibition at 100 µM (Escherichia coli [14]) of 6%. The inhibition at 100 µM (Escherichia coli [15]) was 15%, the inhibition at 100 µM (Escherichia coli [16]) was 19% and the inhibition at 100 µM (Staphylococcus aureus [17]) was 5%. For the same compound, the inhibition at 100 µM (HepG2 [18]) was 17%.

`CCCn1c(C)cc(-c2csc(NC(=O)c3cccs3)n2)c1C` showed an IC50 (Plasmodium falciparum) of 6 µM, an IC50 [1] of 35 µM and an IC50 [2] of 68 µM. For the same compound, the inhibition at 50 µM (Escherichia coli [5]) was 33%, the inhibition at 50 µM (Escherichia coli [19]) was 7% and the inhibition at 50 µM (Escherichia coli [20]) was 4%. For the same compound, the inhibition at 50 µM (Escherichia coli [21]) was 19%, the inhibition at 50 µM (Staphylococcus aureus [22]) was 7% and the inhibition at 50 µM (HepG2 [23]) was -3%. The IC50 [4] was 56 µM.

`Cc1cc(-c2csc(NC(=O)[C@@H](N)N[C@@H](Cc3ccc(O)cc3)C(=O)O)n2)c(C)n1C` gave an inhibition at 100 µM (Escherichia coli [12]) of 38%.

In the case of `CC(C)C[C@H](N[C@H](NC(=O)OC(C)(C)C)C(=O)Nc1csc(-c2ccccc2)n1)C(=O)O`, the inhibition at 100 µM (Escherichia coli [12]) is reported as 3%.

`CC(C)(C)OC(=O)N[C@@H](NCC(=O)O)C(=O)Nc1csc(-c2ccccc2)n1` showed an inhibition at 100 µM (Escherichia coli [12]) of 34%.

`Cc1cc(-c2csc(NC(=O)[C@@H](N)NCC(=O)O)n2)c(C)n1C` showed an inhibition at 100 µM (Escherichia coli [12]) of 57%, an inhibition at 100 µM (Escherichia coli [13]) of 13% and an inhibition at 100 µM (Escherichia coli [14]) of 8%. The inhibition at 100 µM (Escherichia coli [15]) was 3%, the inhibition at 100 µM (Escherichia coli [16]) was 18% and the inhibition at 100 µM (Staphylococcus aureus [17]) was 6%. The inhibition at 50 µM (HepG2 [23]) was 19% and the logP [24] was 0.9.

`CCn1c(C)cc(-c2csc(NC(=O)[C@H](NCC(=O)O)NC(=O)OC(C)(C)C)n2)c1C` gave an inhibition at 50 µM (Escherichia coli [5]) of 41%.

`Cc1cc(-c2csc(NC(=O)[C@@H](N)N[C@H](C(=O)O)C(C)C)n2)c(C)n1C` gave an inhibition at 100 µM (Escherichia coli [12]) of 42%.

Compound `CC(C)C[C@H](N[C@H](N)C(=O)Nc1csc(-c2ccccc2)n1)C(=O)O` has an inhibition at 100 µM (Escherichia coli [12]) of 32%, an inhibition at 100 µM (Escherichia coli [13]) of 18% and an inhibition at 100 µM (Escherichia coli [14]) of 11%. It also gave an inhibition at 100 µM (Escherichia coli [15]) of 18%, an inhibition at 100 µM (Escherichia coli [16]) of 30% and an inhibition at 100 µM (Staphylococcus aureus [17]) of 11%.

In the case of `Cc1cc(-c2csc(NC(=O)[C@@H](N)N[C@@H](CC(C)C)C(=O)O)n2)c(C)n1C`, the inhibition at 100 µM (Escherichia coli [12]) is reported as 58% and the inhibition at 100 µM (Staphylococcus aureus [17]) is reported as 52%.

`Cc1cc(-c2csc(NC(=O)[C@H](NCC(=O)O)NC(=O)OC(C)(C)C)n2)c(C)n1C` gave an inhibition at 100 µM (Escherichia coli [12]) of 46%.

For `CC(C)[C@H](N[C@H](N)C(=O)Nc1csc(-c2ccccc2)n1)C(=O)O`, the inhibition at 100 µM (Escherichia coli [12]) was 17%, the inhibition at 100 µM (Escherichia coli [13]) was 13% and the inhibition at 100 µM (Escherichia coli [14]) was 2%. The inhibition at 100 µM (Escherichia coli [15]) was 14%, the inhibition at 100 µM (Escherichia coli [16]) was 16% and the inhibition at 100 µM (Staphylococcus aureus [17]) was 5%.

In the case of `Cc1cc(-c2csc(NC(=O)[C@@H](NC(=O)OC(C)(C)C)N[C@@H](CC(C)C)C(=O)O)n2)c(C)n1C`, the inhibition at 50 µM (Escherichia coli [5]) is reported as 8%.

For `CC(C)[C@H](N[C@H](NC(=O)OC(C)(C)C)C(=O)Nc1csc(-c2ccccc2)n1)C(=O)O`, the inhibition at 100 µM (Escherichia coli [12]) was 21%.

`CCn1c(C)cc(-c2csc(NC(=O)[C@@H](N)NCC(=O)O)n2)c1C` showed an inhibition at 100 µM (Escherichia coli [12]) of 55%, an inhibition at 100 µM (Escherichia coli [13]) of 13% and an inhibition at 100 µM (Escherichia coli [14]) of 65%. It also gave an inhibition at 100 µM (Escherichia coli [15]) of 20%, an inhibition at 100 µM (Escherichia coli [16]) of 16% and an inhibition at 50 µM (Staphylococcus aureus [22]) of 14%. It also gave an inhibition at 100 µM (HepG2 [18]) of 23% and a logP [24] of 1.4.

Reference: ChEMBL document CHEMBL4732025, “Assessment of the rules related to gaining activity against Gram-negative bacteria” (RSC Med Chem, 2021)
